Only some compounds are listed: those with a hit (about 12% of all), similar ones and a draw of the others.
ABCG2 inh – blocks JC-1 efflux by human ABCG2 transporter; inhibition, % at 6.6 µM; IgMXP3 cells, flow cytometry; 190,000 tested, 0.1% active; Q9UNQ0;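 active means inhibition above 80%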;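 further: 0% = DMSO and 100% = nicardipine control wells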
Target sequence (Q9UNQ0 whole entry, looked up): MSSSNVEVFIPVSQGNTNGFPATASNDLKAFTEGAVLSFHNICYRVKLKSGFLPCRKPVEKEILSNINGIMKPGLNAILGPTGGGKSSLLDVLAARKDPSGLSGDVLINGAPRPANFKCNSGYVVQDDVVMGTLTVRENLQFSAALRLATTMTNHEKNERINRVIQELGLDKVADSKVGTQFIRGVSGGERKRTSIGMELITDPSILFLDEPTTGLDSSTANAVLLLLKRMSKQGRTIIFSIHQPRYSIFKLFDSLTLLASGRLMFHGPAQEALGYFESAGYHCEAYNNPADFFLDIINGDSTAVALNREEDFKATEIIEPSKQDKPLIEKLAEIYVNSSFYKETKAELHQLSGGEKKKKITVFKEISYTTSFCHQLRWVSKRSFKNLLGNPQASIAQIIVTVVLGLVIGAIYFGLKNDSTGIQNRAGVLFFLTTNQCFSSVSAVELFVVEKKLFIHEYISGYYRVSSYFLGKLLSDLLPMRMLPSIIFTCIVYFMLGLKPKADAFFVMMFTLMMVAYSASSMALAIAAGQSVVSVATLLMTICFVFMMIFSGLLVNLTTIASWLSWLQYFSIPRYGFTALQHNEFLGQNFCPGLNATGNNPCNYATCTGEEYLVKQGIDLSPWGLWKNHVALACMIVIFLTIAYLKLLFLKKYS
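Test system: IgMXP3 cells (ABCG2) mixed with DDAO far-red-labelled CCRF-Adr cells (ABCB1). Reagent: JC-1 transporter substrate. Compound dosing: single test compound dose, 6.6 µM final. Times: 10 min compound exposure, 25 °C. Detection: flow cytometry of retained JC-1 fluorescence. Read-out basis: efflux inhibition in percent versus controls. Controls: nicardipine and DMSO wells.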
L major viab – Leishmania major promastigote growth inhibition | AID 1063 | Leishmania major promastigotes, resazurin fluorescence viability | inhibition, % at 10 µM | 200,000 tested, 9% active; in the data active means inhibition above about 50%;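 further: promastigotes grown with compound for 44 hours at 28 °C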
WT yeast gro inh – growth inhibition of WT yeast, mitochondrial fusion screen. inhibition, % at 10 µM. mitochondrial fusion phenotypic screen, WT strain. 190,000 tested, 2.1% active; in the data active means inhibition above about 58%; tested in S. cerevisiae
ABCB1 block – human ABCB1 inhibition, ABCG2 as counter-screen. P08183. CCRF-Adr cells, JC-1 efflux, flow cytometry. inhibition, % at 6.6 µM. 190,000 tested, 0.067% active. AID 1326; in the data active means inhibition above about 40%;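 further: 0% = vehicle and 100% = reference inhibitor; higher value means more JC-1 retained so stronger ABCB1 efflux block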
RAM network inh – blocks the yeast RAM network; S. cerevisiae dse1pr::URA3 reporter, 5-FOA growth OD615, 2 d; analog-sensitive cbk1-as2 kinase mutant strain; AID 868; inhibition, % at 50 µM; 190,000 tested, 1.8% active;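 active means inhibition above a set limit, 3 SD over mean compound inhibition, cut at about 8.4% in these data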;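 further: 0% = DMSO-only wells with no growth and 100% = 10 µM 1-NA-PP1 full growth; inhibition rescues growth on 5-FOA so higher OD means more RAM inhibition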
RAM efflux-def – RAM network inhibition, efflux-deficient strain; max inhibition, %; AID 1305; shares compounds with RAM network inh; 1,200 tested, under 10 active; S. cerevisiae efflux-deficient reporter strain, 5-FOA growth OD615, 2 days; call rule not given here;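 further: plate controls were vehicle for no effect and reference inhibitor for full effect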
* hit, by the source's call; . = no result shown.

SMILES | ABCG2 inh | L major viab | WT yeast gro inh | ABCB1 block | RAM network inh | RAM efflux-def
O=C(/C=C/c1ccccc1)N1CCC(c2ccccc2)C1 (stereo not drawn) | 10.0 | -4.2 | 23.6 | 0.5 | 0.1 | .
CCOCC(=O)Nc1c(C(=O)Nc2ccc3c(c2)OCCO3)oc2ccccc12 | 1.7 | 7.4 | 7.9 | 0.9 | 1.1 | .
Cc1cc(C)nc(N2CCN(c3nnnn3-c3ccccc3)CC2)n1 | -2.0 | 15.1 | -0.9 | -2.0 | 1.4 | .
O=C(OCc1ccccc1)c1cccc(-c2nnc(-c3ccccc3)o2)c1 | 33.5 | -5.0 | 15.3 | 2.6 | 12.1* | 1.9
CCCN1C(=O)/C(=c2\sc3nc(=O)c(Cc4ccc(C)cc4)nn3c2=O)c2ccccc21 | -0.3 | -6.2 | -43.3 | 0.1 | 12.2* | 4.4
COc1ccc(-c2cc(C(F)F)n3ncc(C(=O)N4CCSCC4)c3n2)cc1 | 0.2 | 48.1 | 6.2 | 0.3 | 0.3 | .
O=C(COC(=O)c1ccccc1-c1nc2ccccc2s1)Nc1ccccc1C(F)(F)F | 26.4 | 12.8 | 34.8 | 2.2 | 14.8* | 2.2
O=C(Cc1cccs1)N1CCN(c2nc(-c3ccc(Cl)cc3)cs2)CC1 | 4.3 | -3.0 | 59.3* | 0.3 | 14.5* | 1.1
CCOc1ccc(NC(=O)NC2CCOC(C)(C)C2)cc1 (stereo not drawn) | 0.0 | 9.7 | -18.0 | 0.0 | 0.3 | .
COc1cc(/C=C/C(=O)c2ccc(C)cc2)ccc1OCC#N | 11.9 | 97.8* | -1.7 | 0.6 | 13.3* | 4.2
COc1ccc(-c2[nH]ncc2CNC(C)c2cn(C)nc2C)c(F)c1 (stereo not drawn) | 3.4 | -0.5 | -6.4 | 0.7 | 2.0 | .
CCOC(=O)/C(C#N)=C(C)/C=C1\Sc2ccccc2N1CC | -11.2 | 1.2 | 6.5 | -4.9 | 21.6* | 2.9
CCCCNC(=S)N(C)/N=C/c1ccc(OCC(=O)Nc2ccc(OC)cc2)c(OC)c1 | 0.4 | -2.9 | 16.3 | 0.1 | 15.1* | 3.5
COc1ccc(C(=O)/C=C/c2ccc(OC)c(COc3ccccc3F)c2)cc1 | 7.3 | 44.9 | 4.6 | 0.0 | 18.8* | 5.2
CCOC(=O)c1sc(NC(=O)/C=C/c2cnn(CC)c2C)c(C(=O)OCC)c1C | 25.4 | 2.3 | 63.2* | 8.0 | 11.8* | 2.8
COc1ccc(NC(=O)C2CC(=O)N=C(N)S2)cc1 (stereo not drawn) | 0.5 | -4.1 | -13.4 | 0.4 | -0.2 | .
CC(C)CC(NC(=O)c1ccccc1)C(=O)OCC(=O)Nc1ccc(S(N)(=O)=O)cc1 (stereo not drawn) | -0.2 | -3.9 | -2.5 | -0.3 | 4.9 | .
CC(=O)N1CCN(c2ccc(S(=O)(=O)NCCN(C(C)C)C(C)C)cc2[N+](=O)[O-])CC1 | -0.8 | -2.1 | -3.4 | 0.0 | -0.1 | .
COCC(C)n1c(C)cc(C(=O)COC(=O)/C=C/c2cccc(F)c2)c1C (stereo not drawn) | 1.4 | -6.8 | -5.5 | 0.4 | 5.0 | .
Cc1ccc(OCc2nnc(SCC(=O)Nc3ccc4c(c3)OCCO4)n2Cc2ccco2)cc1 | 2.2 | 96.0* | 5.4 | 1.3 | 11.7* | 1.5
CCc1c(C)nc2ncnn2c1NCCc1ccc(Cl)cc1 | 6.5 | 38.0 | -9.0 | 1.1 | 0.2 | .
COC(=O)c1ccc(/C=C/C(=O)c2ccc(OC)cc2)cc1 | 38.9 | -4.3 | -11.5 | 1.0 | 2.2 | .
NC(=O)CN1CCCN(S(=O)(=O)c2ccc(Br)cc2)CC1 | -0.3 | 10.6 | 1.5 | -0.1 | 2.0 | .
COc1ccc2c(C)cc(Sc3nnnn3-c3ccccc3)nc2c1 | 3.3 | 49.1 | 12.5 | 0.5 | 3.2 | .
COc1ccc(OC)c(NC(=O)c2ccc(OC3CSC3)cc2)c1 | 13.6 | -1.3 | 29.2 | 1.0 | 1.1 | .
COc1ccc(-c2ccc(-c3noc(-c4cccc(OC)c4)n3)c(OC)n2)cc1 | 11.2 | -1.4 | -4.2 | -0.3 | 14.7* | 3.0
COCCOC(=O)c1c(C)oc2ccc(OC(=O)COc3c(F)c(F)c(F)c(F)c3F)cc12 | 14.4 | -8.1 | 2.1 | -1.8 | 16.0* | 1.8
Cc1ccc2sc(NC(=O)c3ccc(N4C(=O)CCC4=O)cc3)nc2c1C | 7.9 | -6.8 | 3.2 | -0.3 | 16.5* | 1.9
O=C(O)CCCCn1c(SCc2ccccc2Cl)nc2ccsc2c1=O | 3.2 | 2.4 | -32.2 | 0.8 | 16.9* | 1.4
O=C(CN1C(=O)S/C(=C/c2cc(Br)cs2)C1=O)N1CCOCC1 | 45.3 | -8.4 | -6.4 | 0.8 | 4.2 | .

High-throughput results from PubChem BioAssay.
